Source: PubChem BioAssay
PDI turbidity: blocks human protein disulfide isomerase activity | AID 588391 | inhibition, % at 10 µM | PDI insulin aggregation turbidity, A650, 90 min | P07237 | 0.052% of 350,000 active;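 active = mean inhibition across replicates of 30% or more, whatever share of single replicates reach that level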
ERp5 block: ERp5 (human) disulfide isomerase inhibition. AID 651711. ERp5 insulin aggregation, absorbance 650 nm, 90 min. 0.05% of 350,000 active. Q15084. inhibition, % at 9.99 µM;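 active = mean replicate inhibition above about 25%, with every replicate also reaching it, limit read from the data, passing the limit was not always enough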
Target sequence (Q15084 whole entry, looked up): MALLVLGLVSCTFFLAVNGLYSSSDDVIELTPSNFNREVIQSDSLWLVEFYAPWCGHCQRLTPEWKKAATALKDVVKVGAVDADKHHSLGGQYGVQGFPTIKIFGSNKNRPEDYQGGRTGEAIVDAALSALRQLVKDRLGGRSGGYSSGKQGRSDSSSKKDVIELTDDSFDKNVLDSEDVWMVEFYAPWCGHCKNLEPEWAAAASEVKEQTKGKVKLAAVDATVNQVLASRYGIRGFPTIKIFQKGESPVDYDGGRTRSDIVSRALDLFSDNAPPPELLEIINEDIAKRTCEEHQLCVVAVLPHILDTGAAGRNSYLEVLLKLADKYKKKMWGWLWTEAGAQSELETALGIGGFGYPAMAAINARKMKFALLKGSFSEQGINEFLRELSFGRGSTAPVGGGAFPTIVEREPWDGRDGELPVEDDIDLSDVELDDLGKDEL
AF4-AF9 inh: inhibitors of human MLL-AF4/AF9 interaction. P42568. AlphaScreen, biotin-AF4 peptide binding to FLAG-AF9. inhibition, % at 10 µM. 0.47% of 350,000 active;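 active = every replicate reaching a set inhibition limit, whatever the replicate mean, cut at about 25% in these data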;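 also: 0% = plate neutral control median and 100% = total signal loss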
FGF22 binding: FGF22 (human) thermal shift binding | Q9HCT0 | recombinant FGF22 thermal shift, SYPRO orange fluorescence; percent of sucrose octasulfate shift, DMSO zero | activity (Tm shift, normalised), % at 9.99 µM | 1.5% of 340,000 active;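 active = mean Tm shift, scaled 0 neutral to 100 positive control, at about 1.3% or above, every replicate too, limit read from the data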
Target sequence (Q9HCT0 whole entry, looked up): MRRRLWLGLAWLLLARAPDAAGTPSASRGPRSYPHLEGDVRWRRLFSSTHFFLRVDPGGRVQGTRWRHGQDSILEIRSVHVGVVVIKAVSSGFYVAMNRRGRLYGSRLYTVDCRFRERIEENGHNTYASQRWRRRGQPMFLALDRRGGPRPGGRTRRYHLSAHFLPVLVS
ARNT TACC3 PPI: disruptors of human ARNT/TACC3 interaction. Q9Y6A5. AlphaScreen His-ARNT PAS-B/GST-TACC3 binding, luminescence; TACC3 fragment carries E629A point mutation. inhibition, % at 9.99 µM. 0.66% of 390,000 active;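 active = mean inhibition of replicates at least 50% and at least half of replicates each reaching 50%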;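 also: 0% = complete ARNT plus TACC3 wells and 100% = ARNT alone without TACC3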
FN deposition inh: fibronectin deposition inhibition | inhibition, % at 12.6 µM | 0.086% of 350,000 active | AH1F fibroblasts, Alexa488-fibronectin deposition fluorescence, overnight | AID 743247;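 active = mean inhibition across replicates of 30% or more, regardless of how many single replicates reach that level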;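 also: positive control wells lacked labelled fibronectin entirely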
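Assay system: AH1F fibroblasts / Quantity: 10000 cells per well / Medium: DMEM plus 2% serum, read in PBS / Reagent: labelled fibronectin 24 nM / Dosing: single dose, pinned / Times: 1 h cell attachment, overnight exposure to compound and label / Signal: fluorescence, ex 485 nm, em 525 nm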
The depositor's hits bear a star; ? = inconclusive; . = no result shown; + = active, no number. Shown are actives, neighbours in structure and some others; about 2.1% of the full set was active somewhere.

SMILES	PDI turbidity	ERp5 block	AF4-AF9 inh	FGF22 binding	ARNT TACC3 PPI	FN deposition inh
COC(=O)CSc1nnc(CNC(=O)c2ccc(S(=O)(=O)N(C)C)cc2)n1C	3	5	-1	43*	-7	5
COc1ccc2nc(NC(=O)CSc3nnnn3C)sc2c1	2	-2	-1	43*	.	-7
CC(NC(=O)C(c1ccccc1)c1ccccc1)C(=O)N1CCCCC1 (centres undefined)	14	2	2	43*	3	.
O=C(OCc1cc([N+](=O)[O-])cc2c1OCOC2)c1cccnc1SC(F)F	3	0	0	0	-4	21
CN(C)/C=N/S(=O)(=O)c1ccc(Cl)cc1	3	5	-5	43*	0	-3
Cc1cccc(N2CCN(C(=O)c3ccc4nccnc4c3)CC2C)c1 (centres undefined)	10	-7	2	43*	1	9
C[C@@H]1CN([C@H](C)CO)C(=O)c2cc(-c3cccc(C#N)c3)cnc2O[C@H]1CN(C)Cc1cncnc1	.	75*	0	0	-3	6
CCn1c(/C=C/c2ccccc2)nc2ccccc2c1=O	9	6	10	44*	.	-17
COc1cc(/C=C/C=C2/CC/C(=C/C=C/c3ccc(O)c(OC)c3)C2=O)ccc1O	39*	1	4	-1	-1	2
Fc1cccc(NCCc2c[nH]c3ccccc23)n1	-3	1	8	0	5	0
Cc1cc(C)nc(NC(=O)c2ccc(COc3ccccc3Cl)cc2)c1	13	0	-1	44*	.	-1
C[C@@H](NC(=O)C[C@@H]1CC[C@@H](NC(=O)C2CC2)[C@H](CO)O1)c1ccccc1	.	-16	-1	0	13	2
NC(=O)CNC(=O)c1cccc(Cl)c1	-3	-1	0	0	+	0
COc1ccc(C2=NN(C(C#N)c3ccc(OC)cc3)C(c3ccccc3)C2)cc1 (centres undefined)	-1	0	29*	0	-6	1
COC(=O)/C=C1\N/C(=N\c2nc(C)cc(C)n2)N(c2ccc(Cl)cc2)C1=O	1	4	-1	0	.	1
COc1ccc2c3c([nH]c2c1)[C@H](CO)N(C(=O)NC(C)C)CC31CN(C(=O)C2CCCC2)C1	.	67*	3	0	.	.
CN(C)c1ccc2nc3ccc(=O)cc-3sc2c1	4	-9	66*	-3	.	1
Cc1ccc(C(C)(C)C)c(OCCCn2ccnc2)c1	-4	2	?	0	-16	5
O=C(Nc1ccccc1)c1cn2ccccc2n1	-5	-1	-1	0	41	-1
CO[C@@H]1CN(C)C(=O)c2ccc(NC(C)=O)cc2OC[C@@H](C)N(Cc2cncnc2)C[C@@H]1C	.	.	.	.	.	0
O=C(c1ccncc1)N1CC(=O)N2[C@@H](CO)[C@H](c3ccc(-c4cccnc4)cc3)[C@@H]2C1	.	-5	-5	.	.	.
CCc1ccc(OCCNc2cc(N3CCNC(C)C3)ccc2[N+](=O)[O-])cc1 (centres undefined)	11	0	37*	0	25	-18
C[C@H]1CN([C@@H](C)CO)C(=O)c2cc(C#CC3(O)CCCC3)cnc2O[C@H]1CN(C)C(=O)C1CCCCC1	.	10	-4	0	-4	.
CCC(C)c1ccccc1O (centres undefined)	.	9	.	0	.	.
COc1ccc2nc(NC(=O)CSc3nnnn3C3CCCCC3)sc2c1	-3	4	5	0	-22	.
SMILES	PDI turbidity	ERp5 block	AF4-AF9 inh	FGF22 binding	ARNT TACC3 PPI	FN deposition inh
C[C@H](CO)N1C[C@H](C)[C@@H](CN(C)C(=O)CC2CC2)Oc2cc(C#CC(C)(C)O)ccc2S1(=O)=O	.	0	-3	0	-12	-13
Cc1ccc(C(=O)CSc2nc(C(C)C)nc3ccccc23)cc1	13	5	-11	0	-8	10
Cc1ccc(O)c(N=Cc2cc(Cc3ccccc3)cc([N+](=O)[O-])c2O)c1	1	-7	-16	43*	-1	.
CCNC(=O)COC(=O)CCC(=O)c1cccs1	-8	0	1	0	-5	4
Cc1noc(C)c1NC(=O)NCC[C@@H]1CC[C@H](NC(=O)Nc2cccc(F)c2)[C@H](CO)O1	.	1	4	-1	-17	6
Cc1noc(C)c1NC(=O)N[C@H]1C=C[C@@H](CC(=O)NCc2ccc(Cl)c(Cl)c2)O[C@@H]1CO	.	6	-3	0	-13	-3
Cc1ccc(/C=C/C(=O)N2CC(=O)Nc3ccccc32)o1	-7	-6	-6	44*	-2	-3
C[C@H]1CN([C@@H](C)CO)C(=O)c2cccc(NC(=O)C3CC3)c2O[C@H]1CN(C)C(=O)NC1CCCCC1	.	5	-3	0	-27	.
CCOC(=O)C1CCN(C(=O)c2ccc3c(=O)n4nc(Nc5ccccc5OC)sc4nc3c2)CC1	-79	-7	-4	2.4*	.	-8
CCOc1cccc(C(=O)Nc2ccc3ccccc3c2)c1	-3	4	0	0	3	-1
Cc1cccnc1NS(=O)(=O)c1ccccc1	4	-2	1	44*	.	10
O=C(Nc1cccc(C(F)(F)F)c1)c1ccc(-n2cncn2)nc1	-5	-3	-1	43*	-2	-3
O=C(c1cccnc1)N1CC(=O)N2[C@H](CO)[C@H](c3ccc(/C=C/c4ccccc4)cc3)[C@@H]2C1	.	3	2	.	.	.
Cn1nc(SCc2ccccc2)c(=O)[nH]c1=O	-6	4	4	43*	.	2
Cc1ccc(SCCC(=O)NCC2CCCO2)cc1 (centres undefined)	-1	.	.	.	.	2
COc1cccc(-c2ccc3c(c2)O[C@H](CN(C)C(=O)C2CCOCC2)[C@H](C)CN([C@@H](C)CO)S3(=O)=O)c1	.	1	-2	0	-1	.
COc1cccc(NC(=O)N2CC(=O)N3[C@H](CO)[C@@H](c4ccc(C5=CCCC5)cc4)[C@H]3C2)c1	.	1	0	.	.	3
CCCSc1ccc([C@@H]2[C@@H]3C(=O)N(CC)C(=O)[C@@H]3[C@]3(C(=O)OC)CCCCN23)cc1OC	2	-5	4	0	0	-25
COc1ccc(S(=O)(=O)Nc2ccc3c(c2)C(=O)N([C@@H](C)CO)C[C@@H](C)[C@H](CN(C)Cc2ccccc2)OCCCC[C@H](C)O3)cc1	.	.	.	0	-6	-1
CS(=O)(=O)N(CC(=O)NCC1CCCO1)c1cccc([N+](=O)[O-])c1 (centres undefined)	-1	5	-1	43*	-4	-1
CCN(CC)C(=O)CSc1nnc([C@H](Cc2c[nH]c3ccccc23)NC(=O)OC(C)(C)C)o1	56*	.	.	.	-6	3
